Data published in ChEMBL document CHEMBL1671832, “Discovery of novel cyanamide-based inhibitors of cathepsin C” (ACS Med Chem Lett, 2011).

How the values were obtained:
Procathepsin L = Procathepsin L (Homo sapiens, UniProt P07711); assay: Inhibition of human recombinant cathepsin L after 1 hr
Cathepsin S = Cathepsin S (Homo sapiens, UniProt P25774); assay: Inhibition of human recombinant cathepsin S after 1 hr
Cathepsin B = Cathepsin B (Homo sapiens, UniProt P07858); assay: Inhibition of human recombinant cathepsin B after 1 hr
Dipeptidyl peptidase 1 = Dipeptidyl peptidase 1 (Homo sapiens, UniProt P53634); assay: Inhibition of human recombinant cathepsin C after 1 hr
[1] = Metabolic stability in rat plasma assessed as compound remaining after 30 mins by HPLC analysis; assay type: ADME, cell-free; settings: read-out: Stability
In short: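 Compound was incubated in rat plasma for 30 min, then % compound remaining was determined. Values are the mean of two or more independent assays.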

Cathepsin K = biological target: T1, Cathepsin K (Homo sapiens, UniProt P43235); assay: Inhibition of human recombinant cathepsin K after 1 hr
T1 sequence (P43235 whole entry): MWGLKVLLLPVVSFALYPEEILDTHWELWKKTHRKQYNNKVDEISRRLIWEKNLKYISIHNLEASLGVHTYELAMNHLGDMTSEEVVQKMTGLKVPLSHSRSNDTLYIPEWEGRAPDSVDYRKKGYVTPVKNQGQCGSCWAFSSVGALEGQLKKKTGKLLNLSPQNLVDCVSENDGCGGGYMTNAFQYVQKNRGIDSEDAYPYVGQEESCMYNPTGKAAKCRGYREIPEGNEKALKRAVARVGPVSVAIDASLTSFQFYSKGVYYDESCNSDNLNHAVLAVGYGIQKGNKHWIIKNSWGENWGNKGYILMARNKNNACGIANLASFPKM

Plasma [2] = assay: Metabolic stability in rat plasma in presence of broad spectrum esterase inhibitor; assay type: ADME, cell-free
Plasma [3] = assay: Metabolic stability in rat plasma in presence of free cysteine; assay type: ADME, cell-free
Plasma [4] = assay: Metabolic stability in rat plasma in presence of glutathione; assay type: ADME, cell-free
Plasma [5] = assay: Metabolic stability in rat plasma in presence of rat serum albumin; assay type: ADME, cell-free
[6] = Volume of distribution at steady state in dog at 5 mg/kg, iv and 10 mg/kg, po; assay type: ADME, organism-based, Canis lupus familiaris; settings: in vivo, read-out: Vdss
Mus musculus [7] = assay: In vivo inhibition of cathepsin C in C57BL/6J mouse lung homogenates assessed as cleavage of H-Gly-Arg)2 R110 at 30 mg/kg administered intranasally after 0.5 hrs; assay type: functional; design: scale not given: the % may be the effect or the level left
[8] = Bioavailability in mouse at 5 mg/kg, iv and 20 mg/kg, po; assay type: ADME, organism-based; settings: in vivo
[9] = AUC in dog at 10 mg/kg, po; assay type: ADME, organism-based, Canis lupus familiaris; design: dose 10 mg/kg, route oral; settings: plasma
[10] = Bioavailability in dog at 5 mg/kg, iv and 10 mg/kg, po; assay type: ADME, organism-based, Canis lupus familiaris; settings: in vivo
Mus musculus [11] = assay: In vivo inhibition of cathepsin C in C57BL/6J mouse lung homogenates assessed as cleavage of H-Gly-Arg)2 R110 at 30 mg/kg administered intranasally after 1.5 hrs; assay type: functional; design: scale not given: the % may be the effect or the level left
Rattus norvegicus [12] = assay: Bioavailability in rat at 1 mg/kg, iv and 2 mg/kg, po; assay type: ADME, organism-based; settings: in vivo
Mus musculus [13] = assay: In vivo inhibition of cathepsin C in C57BL/6J mouse lung homogenates assessed as cleavage of H-Gly-Arg)2 R110 at 30 mg/kg administered intranasally after 3 hrs; assay type: functional; design: scale not given: the % may be the effect or the level left
[14] = Half life in mouse at 5 mg/kg, iv and 20 mg/kg, po; assay type: ADME, organism-based; settings: in vivo
Mus musculus [15] = assay: In vivo inhibition of cathepsin C in C57BL/6J mouse lung homogenates assessed as cleavage of H-Gly-Arg)2 R110 at 30 mg/kg, po after 1.5 hrs; assay type: functional; design: scale not given: the % may be the effect or the level left
In short: (§1)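 Oral dose of 30 mg/kg to C57BL/6J mice, n = 5 per group. Crude lung homogenate was taken at 0.5, 1.5 and 3 h. Cathepsin C activity was measured by cleavage of (H-Gly-Arg)2 R110 at 10 μM and expressed as % inhibition.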

[16] = Volume of distribution at steady state in mouse at 5 mg/kg, iv and 20 mg/kg, po; assay type: ADME, organism-based; settings: in vivo, read-out: Vdss
Mus musculus [17] = assay: In vivo inhibition of cathepsin C in C57BL/6J mouse plasma assessed as cleavage of H-Gly-Arg)2 R110 at 30 mg/kg, po after 30 mins; assay type: functional; design: scale not given: the % may be the effect or the level left
In short: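 Female/male not stated; mice dosed orally at 30 mg/kg (n = 5). Plasma cathepsin C activity was read as cleavage of (H-Gly-Arg)2 R110 substrate at 10 μM, sampled 30 min post-dose as part of a time course.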

[18] = Half life in rat at 1 mg/kg, iv and 2 mg/kg, po; assay type: ADME, organism-based; settings: in vivo
[19] = Plasma clearance in mouse at 5 mg/kg, iv and 20 mg/kg, po; assay type: ADME, organism-based
[20] = Half life in dog at 5 mg/kg, iv and 10 mg/kg, po; assay type: ADME, organism-based, Canis lupus familiaris; settings: in vivo
[21] = Plasma clearance in dog at 5 mg/kg, iv and 10 mg/kg, po; assay type: ADME, organism-based, Canis lupus familiaris
Mus musculus [22] = assay: In vivo inhibition of cathepsin C in C57BL/6J mouse lung homogenates assessed as cleavage of H-Gly-Arg)2 R110 at 30 mg/kg, po after 0.5 hrs; assay type: functional; design: scale not given: the % may be the effect or the level left; in short: as §1
Rattus norvegicus [23] = assay: AUC in rat at 2 mg/kg, po; assay type: ADME, organism-based, Plasma; design: dose 2 mg/kg, route oral; settings: in vivo
Mus musculus [24] = assay: In vivo inhibition of cathepsin C in C57BL/6J mouse lung homogenates assessed as cleavage of H-Gly-Arg)2 R110 at 30 mg/kg, po after 3 hrs; assay type: functional; design: scale not given: the % may be the effect or the level left; in short: as §1
[25] = Volume of distribution at steady state in rat at 1 mg/kg, iv and 2 mg/kg, po; assay type: ADME, organism-based; settings: in vivo, read-out: Vdss

Sequence of Procathepsin L (P07711 whole entry): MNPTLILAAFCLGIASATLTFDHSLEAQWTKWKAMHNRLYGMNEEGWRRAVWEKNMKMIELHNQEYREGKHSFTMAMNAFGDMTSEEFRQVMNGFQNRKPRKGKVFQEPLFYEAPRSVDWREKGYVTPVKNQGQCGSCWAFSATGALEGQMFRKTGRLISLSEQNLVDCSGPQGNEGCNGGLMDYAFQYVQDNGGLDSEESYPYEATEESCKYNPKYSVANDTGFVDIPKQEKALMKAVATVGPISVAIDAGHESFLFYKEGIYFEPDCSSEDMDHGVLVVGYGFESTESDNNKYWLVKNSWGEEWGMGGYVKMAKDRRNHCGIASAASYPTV
Sequence of Cathepsin S (P25774 whole entry): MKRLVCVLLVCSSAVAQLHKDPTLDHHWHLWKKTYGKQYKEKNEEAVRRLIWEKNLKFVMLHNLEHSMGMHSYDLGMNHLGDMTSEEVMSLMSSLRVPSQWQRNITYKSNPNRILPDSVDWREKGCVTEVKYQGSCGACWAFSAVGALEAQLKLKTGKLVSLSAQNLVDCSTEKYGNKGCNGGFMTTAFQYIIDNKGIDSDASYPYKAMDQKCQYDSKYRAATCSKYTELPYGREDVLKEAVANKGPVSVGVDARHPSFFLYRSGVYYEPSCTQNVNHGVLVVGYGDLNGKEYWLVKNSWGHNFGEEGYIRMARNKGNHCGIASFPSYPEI
Sequence of Dipeptidyl peptidase 1 (P53634 25-134 limits assumed): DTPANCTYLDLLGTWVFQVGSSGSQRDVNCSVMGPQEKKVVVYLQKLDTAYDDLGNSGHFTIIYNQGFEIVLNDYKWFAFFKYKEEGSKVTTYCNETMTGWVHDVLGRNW
Sequence of Dipeptidyl peptidase 1 (P53634 231-394 limits assumed): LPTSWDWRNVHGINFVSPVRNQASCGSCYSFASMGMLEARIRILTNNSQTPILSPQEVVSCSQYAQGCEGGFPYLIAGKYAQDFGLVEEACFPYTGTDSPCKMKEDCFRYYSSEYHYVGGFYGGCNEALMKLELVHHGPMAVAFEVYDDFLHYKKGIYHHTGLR
Sequence of Dipeptidyl peptidase 1 (P53634 395-463 limits assumed): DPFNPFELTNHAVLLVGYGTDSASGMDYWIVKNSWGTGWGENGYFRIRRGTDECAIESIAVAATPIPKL

Compound | IC50 (Procathepsin L) | IC50 (Cathepsin S) | IC50 (Cathepsin B) | IC50 (Dipeptidyl peptidase 1) | remaining at 0.5 h [1] | IC50 (Cathepsin K) | further results
N#CN1CCC(CCc2ccccc2)C1 (centres undefined) | 631 nM | 1580 nM | 5010 nM | 2000 nM | 13% | 1260 nM | –
N#CN1CC[C@H](NS(=O)(=O)c2ccccc2)C1 | – | 501 nM | 3980 nM | 316 nM | 48% | 31.6 nM | –
N#CN1CC[C@@H](NC(=O)c2ccc(F)cc2)C1 | – | 12600 nM | 3980 nM | 2510 nM | – | 63.1 nM | –
N#CN1CC[C@@H](NC(=O)Nc2ccccc2)C1 | 1260 nM | 3980 nM | 1260 nM | 1000 nM | – | – | –
CC(C)(C)OC(=O)N1CC[C@@H](NS(=O)(=O)c2cccc(Br)c2)C1 | > 25100 nM | > 25100 nM | > 25100 nM | > 25100 nM | ≥ 100% | > 25100 nM | –
C[C@@H]1C[C@@H](NS(=O)(=O)c2cccc(Br)c2)CN1C#N | 2510 nM | 15800 nM | > 25100 nM | 15800 nM | 45% | 1000 nM | –
C[C@H]1C[C@@H](NS(=O)(=O)c2cc(Br)ccc2Br)CN1C#N | 501 nM | 1000 nM | > 25100 nM | 3.16 nM | 88% | 39.8 nM | Vd [6]: 1.3 L/kg; Activity (Mus musculus [7]): 53%; bioavailability [8]: 1%; AUC [9]: 1180 ng·h/mL; bioavailability [10]: 20%; Activity (Mus musculus [11]): 66%; F (Rattus norvegicus [12]): 8%; Activity (Mus musculus [13]): 85%; half-life [14]: 12 min; Activity (Mus musculus [15]): 16%; Vd [16]: 0.4 L/kg; Activity (Mus musculus [17]): 35%; half-life [18]: 12 min; clearance [19]: 16 mL/min/kg; half-life [20]: 42 min; clearance [21]: 29 mL/min/kg; Activity (Mus musculus [22]): 32%; AUC (Rattus norvegicus [23]): 7 ng·h/mL; Activity (Mus musculus [24]): 28%; Vd [25]: 3.1 L/kg
N#CN1CCCC1 [CYANO-PYRROLIDINE] | 1580 nM | 25100 nM | > 25100 nM | > 25100 nM | – | 3980 nM | –

Now from value to compound, other results behind:

IC50 (Procathepsin L) | IC50 (Cathepsin S) | IC50 (Cathepsin B) | IC50 (Dipeptidyl peptidase 1) | remaining at 0.5 h [1] | IC50 (Cathepsin K) | Compound | further results
– | 7940 nM | – | > 25100 nM | – | 10000 nM | N#CN1CCCC(CCc2ccccc2)C1 (centres undefined) | –
– | 1580 nM | 10000 nM | 316 nM | 30% | 200 nM | N#CN1CC[C@@H](NS(=O)(=O)c2ccccc2)C1 | –
39.8 nM | 316 nM | 6310 nM | 7.94 nM | 18% | 7.94 nM | N#CN1CC[C@@H](NS(=O)(=O)c2cccc(Br)c2)C1 | Stability (Plasma [2]): Stable; Stability (Plasma [3]): Stable; Stability (Plasma [4]): Stable; Stability (Plasma [5]): Stable
1260 nM | 2000 nM | 12600 nM | 10 nM | 23% | 79.4 nM | COc1ccc(OC)c(S(=O)(=O)N[C@@H]2CCN(C#N)C2)c1 | –
25.1 nM | 126 nM | 1580 nM | < 0.398 nM | 18% | 2 nM | N#CN1CC[C@@H](NS(=O)(=O)c2cc(Br)ccc2Br)C1 | –
12600 nM | > 25100 nM | > 25100 nM | > 25100 nM | 95% | 5010 nM | O=CN1CC[C@@H](NS(=O)(=O)c2cccc(Br)c2)C1 | –
> 25100 nM | > 25100 nM | > 25100 nM | > 25100 nM | 88% | > 25100 nM | COc1ccc(OC)c(S(=O)(=O)N[C@@H]2C[C@@H](C)N(C#N)C2)c1 | –
3160 nM | 3980 nM | > 25100 nM | 158 nM | – | 251 nM | C[C@H]1C[C@@H](NS(=O)(=O)c2cccc(Br)c2)CN1C#N | –
3160 nM | 15800 nM | > 25100 nM | 126 nM | – | 631 nM | COc1ccc(OC)c(S(=O)(=O)N[C@@H]2C[C@H](C)N(C#N)C2)c1 | –
